Source: ChEMBL document CHEMBL4689842, “EUbOPEN Chemogenomics Library wave 1” (2021)

System: U2OS
Test: Multiplex assay against U2OS
Assay type: toxicity, cell-based
Settings: human
Summary of the method: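 Live cells were stained at seeding with Hoechst33342, BioTracker Green Microtubule Cytoskeleton Dye, MitoTracker Red and Annexin V Alexa Fluor 680, then imaged on a CQ1 microscope at 37°C and 5% CO2 after compound addition. CellPathfinder machine-learning gating split cells into Hoechst high-intensity objects or normal cells. Normal cells were split into healthy, pyknosed or fragmented nuclei, and pyknosed cells into mitotic or apoptotic. Tubulin, mitochondrial-mass and membrane-permeability phenotypes are per cents of healthy-nucleus cells.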

[1] = 12 h, 1 µM, compound concentration 1 uM, replicate 1
[2] = 12 h, 1 µM, compound concentration 1 uM, replicate 2
[3] = 12 h, 10 µM, compound concentration 10 uM, replicate 1
[4] = 12 h, 10 µM, compound concentration 10 uM, replicate 2
[5] = 24 h, 1 µM, compound concentration 1 uM, replicate 1
[6] = 24 h, 1 µM, compound concentration 1 uM, replicate 2
[7] = 24 h, 10 µM, compound concentration 10 uM, replicate 1
[8] = 24 h, 10 µM, compound concentration 10 uM, replicate 2
[9] = 48 h, 1 µM, compound concentration 1 uM, replicate 1
[10] = 48 h, 1 µM, compound concentration 1 uM, replicate 2
[11] = 48 h, 10 µM, compound concentration 10 uM, replicate 1
[12] = 48 h, 10 µM, compound concentration 10 uM, replicate 2

S=C(NCCCc1c[nH]cn1)NCCCN(Cc1ccc(Cl)c(Cl)c1)c1ccc(Br)cn1
Population Apoptotic (%) [1]: 56% | Population Fragmented Nuclei (%) [1]: 9% | Population Healthy Nuclei (%) [1]: 76% | Population Hoechst High Intensity Objects (%) [1]: 9% | Population Membrane Permeable-Phenotype (%) [1]: 7% | Population Mitochondria Different-Phenotype (%) [1]: 31% | Population Mitotic Cells (%) [1]: 43% | Population Normal (%) [1]: 90% | Population Pyknosed Nuclei (%) [1]: 13% | Population Tubulin-Different-Phenotype (%) [1]: 32% | Total Cell Count [1]: 193 | Population Apoptotic (%) [2]: 0% | Population Fragmented Nuclei (%) [2]: 17% | Population Healthy Nuclei (%) [2]: 82% | Population Hoechst High Intensity Objects (%) [2]: 15% | Population Membrane Permeable-Phenotype (%) [2]: 8% | Population Mitochondria Different-Phenotype (%) [2]: 8% | Population Mitotic Cells (%) [2]: 0% | Population Normal (%) [2]: 84% | Population Pyknosed Nuclei (%) [2]: 0% | Population Tubulin-Different-Phenotype (%) [2]: 4% | Total Cell Count [2]: 79 | Population Apoptotic (%) [3]: 88% | Population Fragmented Nuclei (%) [3]: 47% | Population Healthy Nuclei (%) [3]: 4% | Population Hoechst High Intensity Objects (%) [3]: 15% | Population Mitotic Cells (%) [3]: 11% | Population Normal (%) [3]: 84% | Population Pyknosed Nuclei (%) [3]: 48% | Total Cell Count [3]: 133 | Population Apoptotic (%) [4]: 93% | Population Fragmented Nuclei (%) [4]: 25% | Population Healthy Nuclei (%) [4]: 2% | Population Hoechst High Intensity Objects (%) [4]: 11% | Population Membrane Permeable-Phenotype (%) [4]: 100% | Population Mitochondria Different-Phenotype (%) [4]: 100% | Population Mitotic Cells (%) [4]: 6% | Population Normal (%) [4]: 88% | Population Pyknosed Nuclei (%) [4]: 72% | Population Tubulin-Different-Phenotype (%) [4]: 100% | Total Cell Count [4]: 33 | Population Apoptotic (%) [5]: 66% | Population Fragmented Nuclei (%) [5]: 10% | Population Healthy Nuclei (%) [5]: 76% | Population Hoechst High Intensity Objects (%) [5]: 6% | Population Membrane Permeable-Phenotype (%) [5]: 6% | Population Mitochondria Different-Phenotype (%) [5]: 10% | Population Mitotic Cells (%) [5]: 33% | Population Normal (%) [5]: 93% | Population Pyknosed Nuclei (%) [5]: 12% | Population Tubulin-Different-Phenotype (%) [5]: 14% | Total Cell Count [5]: 199 | Population Apoptotic (%) [6]: 0% | Population Fragmented Nuclei (%) [6]: 19% | Population Healthy Nuclei (%) [6]: 80% | Population Hoechst High Intensity Objects (%) [6]: 8% | Population Membrane Permeable-Phenotype (%) [6]: 16% | Population Mitochondria Different-Phenotype (%) [6]: 8% | Population Mitotic Cells (%) [6]: 0% | Population Normal (%) [6]: 91% | Population Pyknosed Nuclei (%) [6]: 0% | Population Tubulin-Different-Phenotype (%) [6]: 20% | Total Cell Count [6]: 79 | Population Apoptotic (%) [7]: 97% | Population Fragmented Nuclei (%) [7]: 44% | Population Healthy Nuclei (%) [7]: 5% | Population Hoechst High Intensity Objects (%) [7]: 21% | Population Membrane Permeable-Phenotype (%) [7]: 100% | Population Mitochondria Different-Phenotype (%) [7]: 100% | Population Mitotic Cells (%) [7]: 2% | Population Normal (%) [7]: 78% | Population Pyknosed Nuclei (%) [7]: 49% | Population Tubulin-Different-Phenotype (%) [7]: 100% | Total Cell Count [7]: 149 | Population Apoptotic (%) [8]: 100% | Population Fragmented Nuclei (%) [8]: 12% | Population Healthy Nuclei (%) [8]: 24% | Population Hoechst High Intensity Objects (%) [8]: 25% | Population Membrane Permeable-Phenotype (%) [8]: 94% | Population Mitochondria Different-Phenotype (%) [8]: 88% | Population Mitotic Cells (%) [8]: 0% | Population Normal (%) [8]: 74% | Population Pyknosed Nuclei (%) [8]: 62% | Population Tubulin-Different-Phenotype (%) [8]: 88% | Total Cell Count [8]: 34 | Population Apoptotic (%) [9]: 28% | Population Fragmented Nuclei (%) [9]: 10% | Population Healthy Nuclei (%) [9]: 58% | Population Hoechst High Intensity Objects (%) [9]: 8% | Population Membrane Permeable-Phenotype (%) [9]: 6% | Population Mitochondria Different-Phenotype (%) [9]: 11% | Population Mitotic Cells (%) [9]: 72% | Population Normal (%) [9]: 91% | Population Pyknosed Nuclei (%) [9]: 30% | Population Tubulin-Different-Phenotype (%) [9]: 10% | Total Cell Count [9]: 211 | Population Apoptotic (%) [10]: 22% | Population Fragmented Nuclei (%) [10]: 21% | Population Healthy Nuclei (%) [10]: 54% | Population Hoechst High Intensity Objects (%) [10]: 13% | Population Membrane Permeable-Phenotype (%) [10]: 5% | Population Mitochondria Different-Phenotype (%) [10]: 10% | Population Mitotic Cells (%) [10]: 77% | Population Normal (%) [10]: 86% | Population Pyknosed Nuclei (%) [10]: 24% | Population Tubulin-Different-Phenotype (%) [10]: 15% | Total Cell Count [10]: 76 | Population Apoptotic (%) [11]: 92% | Population Fragmented Nuclei (%) [11]: 50% | Population Healthy Nuclei (%) [11]: 2% | Population Hoechst High Intensity Objects (%) [11]: 22% | Population Membrane Permeable-Phenotype (%) [11]: 50% | Population Mitochondria Different-Phenotype (%) [11]: 100% | Population Mitotic Cells (%) [11]: 7% | Population Normal (%) [11]: 77% | Population Pyknosed Nuclei (%) [11]: 46% | Population Tubulin-Different-Phenotype (%) [11]: 100% | Total Cell Count [11]: 177 | Population Apoptotic (%) [12]: 100% | Population Fragmented Nuclei (%) [12]: 31% | Population Healthy Nuclei (%) [12]: 41% | Population Hoechst High Intensity Objects (%) [12]: 30% | Population Membrane Permeable-Phenotype (%) [12]: 92% | Population Mitochondria Different-Phenotype (%) [12]: 89% | Population Mitotic Cells (%) [12]: 0% | Population Normal (%) [12]: 69% | Population Pyknosed Nuclei (%) [12]: 26% | Population Tubulin-Different-Phenotype (%) [12]: 92% | Total Cell Count [12]: 43

CCc1cccc(CC)c1NC(=O)c1nn(C)c2c1CCc1cnc(Nc3ccc(C(=O)NC4CCN(C)CC4)cc3OC(F)(F)F)nc1-2
Population Apoptotic (%) [1]: 34% | Population Fragmented Nuclei (%) [1]: 18% | Population Healthy Nuclei (%) [1]: 60% | Population Hoechst High Intensity Objects (%) [1]: 9% | Population Membrane Permeable-Phenotype (%) [1]: 3% | Population Mitochondria Different-Phenotype (%) [1]: 22% | Population Mitotic Cells (%) [1]: 65% | Population Normal (%) [1]: 90% | Population Pyknosed Nuclei (%) [1]: 20% | Population Tubulin-Different-Phenotype (%) [1]: 12% | Total Cell Count [1]: 191 | Population Apoptotic (%) [2]: 40% | Population Fragmented Nuclei (%) [2]: 1% | Population Healthy Nuclei (%) [2]: 83% | Population Hoechst High Intensity Objects (%) [2]: 13% | Population Membrane Permeable-Phenotype (%) [2]: 5% | Population Mitochondria Different-Phenotype (%) [2]: 14% | Population Mitotic Cells (%) [2]: 60% | Population Normal (%) [2]: 86% | Population Pyknosed Nuclei (%) [2]: 15% | Population Tubulin-Different-Phenotype (%) [2]: 18% | Total Cell Count [2]: 51 | Population Apoptotic (%) [3]: 50% | Population Fragmented Nuclei (%) [3]: 18% | Population Healthy Nuclei (%) [3]: 54% | Population Hoechst High Intensity Objects (%) [3]: 5% | Population Membrane Permeable-Phenotype (%) [3]: 34% | Population Mitochondria Different-Phenotype (%) [3]: 97% | Population Mitotic Cells (%) [3]: 50% | Population Normal (%) [3]: 94% | Population Pyknosed Nuclei (%) [3]: 26% | Population Tubulin-Different-Phenotype (%) [3]: 99% | Total Cell Count [3]: 156 | Population Apoptotic (%) [4]: 46% | Population Fragmented Nuclei (%) [4]: 12% | Population Healthy Nuclei (%) [4]: 70% | Population Membrane Permeable-Phenotype (%) [4]: 15% | Population Mitochondria Different-Phenotype (%) [4]: 98% | Population Mitotic Cells (%) [4]: 53% | Population Pyknosed Nuclei (%) [4]: 17% | Population Tubulin-Different-Phenotype (%) [4]: 86% | Total Cell Count [4]: 75 | Population Apoptotic (%) [5]: 44% | Population Fragmented Nuclei (%) [5]: 15% | Population Healthy Nuclei (%) [5]: 64% | Population Hoechst High Intensity Objects (%) [5]: 7% | Population Membrane Permeable-Phenotype (%) [5]: 3% | Population Mitochondria Different-Phenotype (%) [5]: 18% | Population Mitotic Cells (%) [5]: 55% | Population Normal (%) [5]: 92% | Population Pyknosed Nuclei (%) [5]: 20% | Population Tubulin-Different-Phenotype (%) [5]: 11% | Total Cell Count [5]: 190 | Population Apoptotic (%) [6]: 37% | Population Fragmented Nuclei (%) [6]: 7% | Population Healthy Nuclei (%) [6]: 81% | Population Hoechst High Intensity Objects (%) [6]: 10% | Population Membrane Permeable-Phenotype (%) [6]: 5% | Population Mitochondria Different-Phenotype (%) [6]: 12% | Population Mitotic Cells (%) [6]: 62% | Population Normal (%) [6]: 89% | Population Pyknosed Nuclei (%) [6]: 11% | Population Tubulin-Different-Phenotype (%) [6]: 19% | Total Cell Count [6]: 53 | Population Apoptotic (%) [7]: 56% | Population Fragmented Nuclei (%) [7]: 20% | Population Healthy Nuclei (%) [7]: 48% | Population Hoechst High Intensity Objects (%) [7]: 5% | Population Membrane Permeable-Phenotype (%) [7]: 40% | Population Mitochondria Different-Phenotype (%) [7]: 100% | Population Mitotic Cells (%) [7]: 43% | Population Normal (%) [7]: 94% | Population Pyknosed Nuclei (%) [7]: 30% | Population Tubulin-Different-Phenotype (%) [7]: 97% | Total Cell Count [7]: 156 | Population Apoptotic (%) [8]: 50% | Population Fragmented Nuclei (%) [8]: 15% | Population Healthy Nuclei (%) [8]: 63% | Population Hoechst High Intensity Objects (%) [8]: 2% | Population Membrane Permeable-Phenotype (%) [8]: 26% | Population Mitochondria Different-Phenotype (%) [8]: 91% | Population Mitotic Cells (%) [8]: 50% | Population Normal (%) [8]: 97% | Population Pyknosed Nuclei (%) [8]: 20% | Population Tubulin-Different-Phenotype (%) [8]: 73% | Total Cell Count [8]: 77 | Population Apoptotic (%) [9]: 46% | Population Fragmented Nuclei (%) [9]: 19% | Population Healthy Nuclei (%) [9]: 54% | Population Hoechst High Intensity Objects (%) [9]: 9% | Population Membrane Permeable-Phenotype (%) [9]: 5% | Population Mitochondria Different-Phenotype (%) [9]: 18% | Population Mitotic Cells (%) [9]: 53% | Population Normal (%) [9]: 90% | Population Pyknosed Nuclei (%) [9]: 25% | Population Tubulin-Different-Phenotype (%) [9]: 17% | Total Cell Count [9]: 179 | Population Apoptotic (%) [10]: 9% | Population Fragmented Nuclei (%) [10]: 16% | Population Healthy Nuclei (%) [10]: 72% | Population Hoechst High Intensity Objects (%) [10]: 4% | Population Membrane Permeable-Phenotype (%) [10]: 7% | Population Mitochondria Different-Phenotype (%) [10]: 19% | Population Mitotic Cells (%) [10]: 90% | Population Normal (%) [10]: 95% | Population Pyknosed Nuclei (%) [10]: 11% | Population Tubulin-Different-Phenotype (%) [10]: 23% | Total Cell Count [10]: 49 | Population Apoptotic (%) [11]: 57% | Population Fragmented Nuclei (%) [11]: 27% | Population Healthy Nuclei (%) [11]: 34% | Population Hoechst High Intensity Objects (%) [11]: 5% | Population Membrane Permeable-Phenotype (%) [11]: 57% | Population Mitochondria Different-Phenotype (%) [11]: 95% | Population Mitotic Cells (%) [11]: 42% | Population Normal (%) [11]: 94% | Population Pyknosed Nuclei (%) [11]: 38% | Population Tubulin-Different-Phenotype (%) [11]: 98% | Total Cell Count [11]: 188 | Population Apoptotic (%) [12]: 44% | Population Fragmented Nuclei (%) [12]: 11% | Population Healthy Nuclei (%) [12]: 51% | Population Membrane Permeable-Phenotype (%) [12]: 35% | Population Mitochondria Different-Phenotype (%) [12]: 86% | Population Mitotic Cells (%) [12]: 55% | Population Pyknosed Nuclei (%) [12]: 37% | Population Tubulin-Different-Phenotype (%) [12]: 64% | Total Cell Count [12]: 97
